Laboratory results from ChEMBL document CHEMBL1153525, “Adenosine A2A receptor-antagonist/dopamine D2 receptor-agonist bivalent ligands as pharmacological tools to detect A2A-D2 receptor heteromers” (J Med Chem, 2009).
The source made the active and inactive calls. The rule behind the calls is not given here.

What was measured:
[1] = Displacement of [3H]YM09151-2 from D2R (long isoform) dimer in lamb striatum membrane high affinity macroscopic equilibrium dissociation constant by scintillation counting; assay type: cell membranes, Ovis aries
Outline: (§1)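 Lamb striatal membranes (0.3-0.5 mg protein/mL) were incubated 2 h at 25 °C in 50 mM Tris-HCl pH 7.4 with 10 mM MgCl2 and 2 U/mL ADA. Radioligand was 2.1 nM [3H]ZM241385 (A2AR) or 0.9 nM [3H]YM09151-2 (D2R), against 11 competitor concentrations from 0.1 nM to 50 μM in triplicate. Nonspecific binding used 50 μM unlabeled radioligand. After GF/C filtration, counts were fitted to a two-state dimer model for KDB1 and KDB2; three experiments.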

[2] = Displacement of [3H]YM09151-2 from D2R (long isoform) dimer in lamb striatum membrane low affinity macroscopic equilibrium dissociation constant by scintillation counting; assay type: cell membranes, Ovis aries; outline: as §1
[3] = tested on: Dopamine D2 receptor (Homo sapiens); assay: Displacement of [3H]YM09151-2 from human A2aR/D2R (long isoform) heteromer expressed in mouse Ltk cells by scintillation counting
[4] = molecular target: Adenosine A2A receptor (Homo sapiens) (UniProt P29274); assay: Displacement of [3H]ZM241385 from human A2aR/D2R (long isoform) coexpressed in mouse Ltk cells by scintillation counting; assay type: cell-based
Outline: (§2)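 Mouse Ltk fibroblasts were transiently transfected with human A2AR, human D2R (long isoform) or both, and membranes were prepared 48 h later. Membranes were incubated 2 h at 25 °C in 50 mM Tris-HCl pH 7.4 with 10 mM MgCl2 and 2 U/mL ADA, plus 2.1 nM [3H]ZM241385 or 1.9 nM [3H]YM09151-2 and 1 μM test compound. Bound ligand was counted after filtration and expressed as % of specific binding without displacer; three independent experiments.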
Target sequence in this assay (P29274 whole entry, canonical isoform): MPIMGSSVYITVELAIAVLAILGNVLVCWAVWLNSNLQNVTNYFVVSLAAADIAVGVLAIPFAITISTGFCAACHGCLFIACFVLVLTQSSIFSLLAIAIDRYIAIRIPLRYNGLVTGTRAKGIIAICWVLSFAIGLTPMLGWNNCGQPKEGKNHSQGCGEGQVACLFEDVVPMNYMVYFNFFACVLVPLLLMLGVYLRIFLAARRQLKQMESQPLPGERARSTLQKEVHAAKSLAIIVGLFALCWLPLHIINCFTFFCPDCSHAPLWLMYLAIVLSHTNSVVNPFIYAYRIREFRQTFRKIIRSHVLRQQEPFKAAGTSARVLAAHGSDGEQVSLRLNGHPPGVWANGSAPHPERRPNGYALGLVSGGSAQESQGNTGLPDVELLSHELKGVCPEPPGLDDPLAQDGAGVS

[5] = molecular target: Adenosine A2A receptor (Homo sapiens) (UniProt P29274); assay: Displacement of [3H]ZM241385 from human A2aR/D2R (long isoform) heteromer expressed in mouse Ltk cells by scintillation counting; assay type: cell-based; outline: as §2
Target sequence in this assay (P29274 whole entry, canonical isoform): as above

[6] = Displacement of [3H]ZM241385 from A2aR dimer in lamb striatum membrane assessed as high affinity macroscopic equilibrium dissociation constant by scintillation counting; assay type: cell membranes, Ovis aries; outline: as §1
[7] = molecular target: Adenosine A2A receptor (Homo sapiens) (UniProt P29274); assay: Displacement of [3H]ZM241385 from human A2aR expressed in mouse Ltk cells at 1 uM by scintillation counting relative to control; assay type: cell-based; outline: as §2
Target sequence in this assay (P29274 whole entry, canonical isoform): as above

[8] = molecular target: Adenosine A2A receptor (Homo sapiens) (UniProt P29274); assay: Displacement of [3H]ZM241385 from human A2aR expressed in mouse Ltk cells by scintillation counting relative to control; assay type: cell-based; outline: as §2
Target sequence in this assay (P29274 whole entry, canonical isoform): as above

[9] = molecular target: D(2) dopamine receptor (Homo sapiens) (UniProt P14416); assay: Displacement of [3H]YM09151-2 from human D2R expressed in mouse Ltk cells by scintillation counting relative to control; assay type: cell-based; outline: as §2
[10] = molecular target: Adenosine A2A receptor (Homo sapiens) (UniProt P29274); assay: Displacement of [3H]ZM241385 from human A2AR expressed in mouse Ltk cells at 1 uM by scintillation counting relative to control
Target sequence in this assay (P29274 whole entry, looked up, canonical isoform): as the sequence (P29274 whole entry, canonical isoform) above

[11] = molecular target: Adenosine A2A receptor (Homo sapiens) (UniProt P29274); assay: Agonist activity at human A2aR expressed in HEK293 cells assessed as cAMP accumulation at 10 uM
Target sequence in this assay (P29274 whole entry, canonical isoform): as above

[12] = molecular target: D(2) dopamine receptor (Homo sapiens) (UniProt P14416); assay: Agonist activity at human D2R receptor expressed In HEK293 cells assessed as decrease in forskolin-induced cAMP level at 10 uM; assay type: functional, cell-based; design: scale not given: the % may be the effect or the level left
Outline: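 HEK-293 cells transiently transfected with human D2R (long isoform) were kept 16 h in serum-free medium, then used 48 h after transfection. Cells were preincubated 10 min at 37 °C with 50 μM zardaverine in serum-free medium with 10 mM MgCl2. Test ligand at 10 μM was added, then 10 μM forskolin for 15 min. Cells were extracted with HClO4 and cAMP was measured by [3H]cAMP assay, as % of forskolin-induced level; three independent experiments.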

[13] = molecular target: Adenosine A2A receptor (Homo sapiens) (UniProt P29274); assay: Antagonist activity at human A2aR expressed in HEK293 cells assessed as inhibition of CGS-21680-induced cAMP production at 10 uM; assay type: functional, cell-based
Outline: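 Human A2AR was transiently expressed in HEK-293 cells, which were held 16 h serum-free with 1.5 U/mL ADA and used 48 h post-transfection. Cells were preincubated 10 min at 37 °C with 50 μM zardaverine, 10 mM MgCl2 and 1.5 U/mL ADA. Ligand at 10 μM was given alone, or 10 min before 200 nM CGS 21680 (10-15 min). cAMP was measured by [3H]cAMP assay, as % of CGS 21680 response; three independent experiments.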
Target sequence in this assay (P29274 whole entry, canonical isoform): as above

Chain of D(2) dopamine receptor (Homo sapiens) (P14416 whole entry, canonical isoform): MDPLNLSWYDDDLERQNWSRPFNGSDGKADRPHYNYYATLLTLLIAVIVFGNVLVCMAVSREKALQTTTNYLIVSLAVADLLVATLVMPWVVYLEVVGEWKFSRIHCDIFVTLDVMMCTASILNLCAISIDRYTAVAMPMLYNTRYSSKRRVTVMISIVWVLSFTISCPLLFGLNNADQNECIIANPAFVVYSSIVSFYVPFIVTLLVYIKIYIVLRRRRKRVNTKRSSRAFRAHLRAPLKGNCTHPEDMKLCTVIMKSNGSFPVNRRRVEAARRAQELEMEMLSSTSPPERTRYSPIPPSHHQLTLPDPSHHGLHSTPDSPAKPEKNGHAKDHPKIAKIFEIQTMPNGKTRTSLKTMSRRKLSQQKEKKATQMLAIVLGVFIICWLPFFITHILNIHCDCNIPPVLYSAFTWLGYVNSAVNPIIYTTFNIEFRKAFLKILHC

Row | Ki [1] [nM] | Ki [2] [nM] | Activity [3] | Activity [4] | Activity [5] | Ki [6] [nM] | Activity [7] | Activity [8] | Activity [9] | Activity [10] | Activity [11] | Activity [12] [%] | Activity [13] | SMILES
1 | 11 | 12000 | Active | – | – | – | – | – | – | – | – | – | – | CCCN(CCc1ccc(NC(=O)CCC(N)C(=O)NCCCCC(NC(=O)CCC(=O)NCCOCCOCCNC(=O)CCC(=O)NCCOCCOCCNC(=O)C(CCCCNC(C)=O)NC(C)=O)C(N)=O)cc1)C1CCc2c(O)cccc2C1 (configuration not stated)
2 | 1.8 | 500 | Active | Active | Active | 50 | Active | – | inactive | Active | inactive | 78 | Active | CCCN(CCc1ccc(NC(=O)CCC(N)C(=O)NCCCCC(NC(=O)CCC(=O)NCCOCCOCCNC(=O)CCC(=O)NCCOCCOCCNC(=O)CCC(=O)NCCOCCOCCNC(=O)C(CCCCNC(=O)C(N)CCCCNC(=O)COc2ccc(-c3nc4c([nH]3)c(=O)n(CCC)c(=O)n4CCC)cc2)NC(C)=O)C(N)=O)cc1)C1CCc2c(O)cccc2C1 (configuration not stated)
3 | 1 | 9000 | Active | Active | Active | 55 | – | – | – | – | – | – | – | CCCN(CCc1ccc(NC(=O)CCC(N)C(=O)NCCCCC(NC(=O)C(CCCCNC(=O)C(N)CCCCNC(=O)COc2ccc(-c3nc4c([nH]3)c(=O)n(CCC)c(=O)n4CCC)cc2)NC(C)=O)C(N)=O)cc1)C1CCc2c(O)cccc2C1 (configuration not stated)
4 | 1.1 | 7000 | Active | Active | Active | 59 | Active | – | inactive | Active | inactive | 87 | Active | CCCN(CCc1ccc(NC(=O)CCC(N)C(=O)NCCCCC(NC(=O)CCC(=O)NCCOCCOCCNC(=O)C(CCCCNC(=O)C(N)CCCCNC(=O)COc2ccc(-c3nc4c([nH]3)c(=O)n(CCC)c(=O)n4CCC)cc2)NC(C)=O)C(N)=O)cc1)C1CCc2c(O)cccc2C1 (configuration not stated)
5 | 13 | 9000 | Active | – | – | – | Active | inactive | inactive | Active | – | – | – | CCCN(CCc1ccc(NC(=O)CCC(N)C(=O)NCCCCC(NC(=O)CCC(=O)NCCOCCOCCNC(=O)CCC(=O)NCCOCCOCCNC(=O)CCC(=O)NCCOCCOCCNC(=O)C(CCCCNC(C)=O)NC(C)=O)C(N)=O)cc1)C1CCc2c(O)cccc2C1 (configuration not stated)
6 | – | – | – | – | – | 364 | Active | – | – | Active | – | – | – | CCCn1c(=O)c2[nH]c(-c3ccc(OCC(=O)NCCCCC(N)C(=O)NCCCCC(NC(C)=O)C(=O)NCCOCCOCCNC(=O)CCC(=O)NCCOCCOCCNC(=O)CCC(=O)NCCOCCOCCNC(=O)CCC(=O)NC(CCCCNC(C)=O)C(N)=O)cc3)nc2n(CCC)c1=O (configuration not stated)

The next lines start with the compound.

Row | SMILES | Ki [1] [nM] | Ki [2] [nM] | Activity [3] | Activity [4] | Activity [5] | Ki [6] [nM] | Activity [7] | Activity [8] | Activity [9] | Activity [10] | Activity [11] | Activity [12] [%] | Activity [13]
7 | CCCN(CCc1ccc(NC(=O)CCC(N)C(=O)NCCCCC(NC(=O)C(CCCCNC(C)=O)NC(C)=O)C(N)=O)cc1)C1CCc2c(O)cccc2C1 (configuration not stated) | 4 | 9000 | Active | – | – | – | – | – | – | – | – | – | –
8 | CCCN(CCc1ccc(NC(=O)CCC(N)C(=O)NCCCCC(NC(=O)CCC(=O)NCCOCCOCCNC(=O)CCC(=O)NCCOCCOCCNC(=O)C(CCCCNC(=O)C(N)CCCCNC(=O)COc2ccc(-c3nc4c([nH]3)c(=O)n(CCC)c(=O)n4CCC)cc2)NC(C)=O)C(N)=O)cc1)C1CCc2c(O)cccc2C1 (configuration not stated) | 1.1 | 1400 | Active | Active | Active | 80 | – | – | – | – | – | – | –
9 | CCCN(CCc1ccc(NC(=O)CCC(N)C(=O)NCCCCC(NC(=O)CCC(=O)NCCOCCOCCNC(=O)C(CCCCNC(C)=O)NC(C)=O)C(N)=O)cc1)C1CCc2c(O)cccc2C1 (configuration not stated) | 11 | 15000 | Active | – | – | – | Active | inactive | inactive | Active | – | – | –
10 | CCCn1c(=O)c2[nH]c(-c3ccc(OCC(=O)NCCCCC(N)C(=O)NCCCCC(NC(C)=O)C(=O)NCCOCCOCCNC(=O)CCC(=O)NC(CCCCNC(C)=O)C(N)=O)cc3)nc2n(CCC)c1=O (configuration not stated) | – | – | – | – | – | 246 | Active | – | inactive | Active | – | – | –
11 | CCCN(CCc1ccc(NC(=O)CCC(N)C(=O)NCCCCC(NC(=O)CCC(=O)NCCOCCOCCNC(=O)CCC(=O)NCCOCCOCCNC(=O)CCC(=O)NCCOCCOCCNC(=O)CCC(=O)NCCOCCOCCNC(=O)CCC(=O)NCCOCCOCCNC(=O)CCC(=O)NCCOCCOCCNC(=O)CCC(=O)NCCOCCOCCNC(=O)C(CCCCNC(=O)C(N)CCCCNC(=O)COc2ccc(-c3nc4c([nH]3)c(=O)n(CCC)c(=O)n4CCC)cc2)NC(C)=O)C(N)=O)cc1)C1CCc2c(O)cccc2C1 (configuration not stated) | – | – | Active | Active | Active | – | – | – | inactive | – | – | – | –
